Experiments:
MCF7 [1] = assay: Induction of apoptosis in human MCF7 cells assessed as loss of mitochondrial membrane potential at 30 uM after 24 hrs by rhodamine-123-staining based FACS analysis (reference value: 7 % ); format: functional
How it was run: (§1)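 Cells (MCF-7 or PC-3) exposed to indicated concentrations for 24 h; rhodamine-123 (5 µM) added 1 h before end. Cells collected, PBS-washed; fluorescence of 10,000 events read in FL-1 by flow cytometry, loss of mitochondrial potential scored as decreased intensity.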

MCF7 [2] = assay: Induction of cell cycle arrest in human MCF7 cells assessed as apoptotic cells at 10 uM after 24 hrs by propidium iodide-staining based FACS analysis (reference value: 8 %); format: functional
How it was run: (§2)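 MCF-7 or PC-3 cells treated at indicated concentrations for 24 h, pelleted, PBS-washed, fixed in ice-cold 70% ethanol overnight at 4 °C. RNase 0.2 mg/mL 1 h at 37 °C, propidium iodide 10 µg/mL 30 min dark. 10,000 events (FL2-A vs FL2-W) by flow cytometry; fractions in apoptosis/sub-G1, G1, S, G2-M.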

MCF7 [3] = assay: Induction of cell cycle arrest in human MCF7 cells assessed as accumulation at G1 phase at 10 uM after 24 hrs by propidium iodide-staining based FACS analysis (reference value: 50 %); format: functional; how it was run: as §2
Mus musculus [4] = assay: Toxicity in Swiss mouse implanted with Swiss mouse EAC cells assessed as body weight at 25 mg/kg, ip administered for 1 to 9 days measured on day 12 (reference value: 28.4 g); format: organism-based, Ehrlich; settings: in vivo
Mus musculus [5] = assay: Toxicity in Swiss mouse implanted with Swiss mouse EAT cells assessed as mortality at 25 mg/kg, ip administered for 1 to 9 days measured on day 9 and 13; format: organism-based; settings: in vivo
How it was run: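 EAC cells harvested from 8–10-day ascitic Swiss mice; 1×10^7 cells injected intramuscularly into right thigh of Swiss male mice on day 0. Randomized next day: treated n=7, saline control n=10 (0.2 ml i.p.). Dosing i.p. days 1–9. […] Body weight and mortality tracked.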

MCF7 [6] = assay: Induction of cell cycle arrest in human MCF7 cells assessed as accumulation at G2 phase at 20 uM after 24 hrs by propidium iodide-staining based FACS analysis (reference value: 20 %); format: functional; how it was run: as §2
[7] = target: T1, Phosphatidylinositol 4,5-bisphosphate 3-kinase catalytic subunit alpha isoform (Homo sapiens, UniProt P42336); settings: MCF7, 30 uM
T1 sequence (P42336 whole entry, canonical isoform): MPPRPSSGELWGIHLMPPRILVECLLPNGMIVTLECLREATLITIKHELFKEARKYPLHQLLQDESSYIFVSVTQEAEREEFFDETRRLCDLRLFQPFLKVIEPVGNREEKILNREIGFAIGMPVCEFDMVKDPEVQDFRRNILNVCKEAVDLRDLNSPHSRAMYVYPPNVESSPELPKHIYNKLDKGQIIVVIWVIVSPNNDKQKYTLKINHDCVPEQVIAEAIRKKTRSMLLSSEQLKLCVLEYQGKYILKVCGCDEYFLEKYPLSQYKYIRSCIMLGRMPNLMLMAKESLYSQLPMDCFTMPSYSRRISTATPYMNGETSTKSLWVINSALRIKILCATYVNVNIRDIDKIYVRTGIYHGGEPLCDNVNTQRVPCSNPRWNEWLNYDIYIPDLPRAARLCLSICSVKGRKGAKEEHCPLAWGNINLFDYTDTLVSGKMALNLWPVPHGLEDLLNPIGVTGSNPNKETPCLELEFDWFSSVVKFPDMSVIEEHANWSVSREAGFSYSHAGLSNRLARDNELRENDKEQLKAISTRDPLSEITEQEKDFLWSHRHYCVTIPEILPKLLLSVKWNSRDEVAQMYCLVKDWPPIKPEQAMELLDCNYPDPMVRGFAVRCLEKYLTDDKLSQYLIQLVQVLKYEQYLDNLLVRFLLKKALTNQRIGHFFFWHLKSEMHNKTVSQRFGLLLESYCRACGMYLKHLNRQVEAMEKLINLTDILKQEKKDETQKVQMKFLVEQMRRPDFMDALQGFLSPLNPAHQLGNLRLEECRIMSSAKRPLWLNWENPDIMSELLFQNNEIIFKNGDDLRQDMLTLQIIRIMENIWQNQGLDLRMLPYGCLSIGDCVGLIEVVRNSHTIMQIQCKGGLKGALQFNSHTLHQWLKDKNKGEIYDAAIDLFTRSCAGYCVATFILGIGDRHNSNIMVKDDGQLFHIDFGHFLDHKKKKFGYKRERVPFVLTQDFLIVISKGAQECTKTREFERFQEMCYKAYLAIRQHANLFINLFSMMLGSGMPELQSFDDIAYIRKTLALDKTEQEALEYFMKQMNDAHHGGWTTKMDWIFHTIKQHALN

Mus musculus [8] = assay: Toxicity in Swiss mouse implanted with Swiss mouse EAT cells assessed as body weight at 15 mg/kg, ip administered for 1 to 9 days measured on day 1 (reference value: 21.6 g); format: organism-based; settings: in vivo
Mus musculus [9] = assay: Toxicity in Swiss mouse implanted with Swiss mouse EAT cells assessed as body weight at 25 mg/kg, ip administered for 1 to 9 days measured on day 1 (reference value: 21.6 g); format: organism-based; settings: in vivo
[10] = Downregulation of PI3Kdelta expression in human MCF7 cells at 30 uM by Western blot analysis; format: functional, cell-based
How it was run: (§3)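 MCF-7 or PC-3 cells (2 × 10^6) treated with compound, lysed (1 × 10^6 cells) in cold NP-40 buffer with protease inhibitors 30 min on ice, 12,000 g 10 min 4 °C. 50 µg protein per lane on SDS-PAGE, PVDF transfer, 5% milk block, primary antibody 2 h, HRP secondary 1 h, ECL on film; β-actin internal control.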

MCF7 [11] = assay: Induction of cell cycle arrest in human MCF7 cells assessed as accumulation at S phase at 20 uM after 24 hrs by propidium iodide-staining based FACS analysis (reference value: 30 %); format: functional; how it was run: as §2
MCF7 [12] = assay: Induction of cell cycle arrest in human MCF7 cells assessed as apoptotic cells at 20 uM after 24 hrs by propidium iodide-staining based FACS analysis (reference value: 8 %); format: functional; how it was run: as §2
PC-3 [13] = assay: Induction of apoptosis in human PC3 cells assessed as loss of mitochondrial membrane potential at 20 uM after 24 hrs by rhodamine-123-staining based FACS analysis (reference value: 5 % ); format: functional; how it was run: as §1
PC-3 [14] = assay: Induction of cell cycle arrest in human PC3 cells assessed as accumulation at S phase at 10 uM after 24 hrs by propidium iodide-staining based FACS analysis (reference value: 44 %); format: functional; how it was run: as §2
[15] = target: T1, Phosphatidylinositol 4,5-bisphosphate 3-kinase catalytic subunit alpha isoform; assay: Inhibition of PI3Kalpha in human PC3 cells assessed as suppression of akt phosphorylation at Ser-473 residue at 30 uM Western blot analysis; format: cell-based; settings: PC-3
PC-3 [16] = assay: Induction of cell cycle arrest in human PC3 cells assessed as accumulation at G2 phase at 10 uM after 24 hrs by propidium iodide-staining based FACS analysis (reference value: 17 %); format: functional; how it was run: as §2
Mus musculus [17] = assay: Toxicity in Swiss mouse implanted with Swiss mouse EAC cells assessed as body weight at 70 mg/kg, ip administered for 1 to 9 days measured on day 12 (reference value: 28.4 g); format: organism-based, Ehrlich; settings: in vivo
Mus musculus [18] = assay: Toxicity in Swiss mouse implanted with Swiss mouse EAC cells assessed as body weight at 70 mg/kg, ip administered for 1 to 9 days measured on day 9 (reference value: 27.7 g); format: organism-based, Ehrlich; settings: in vivo
[19] = Downregulation of PI3Kdelta expression in human PC3 cells at 30 uM by Western blot analysis; format: functional, cell-based; settings: PC-3; how it was run: as §3
PC-3 [20] = assay: Induction of apoptosis in human PC3 cells assessed as loss of mitochondrial membrane potential at 10 uM after 24 hrs by rhodamine-123-staining based FACS analysis (reference value: 5 % ); format: functional; how it was run: as §1
PC-3 [21] = assay: Induction of cell cycle arrest in human PC3 cells assessed as apoptotic cells at 30 uM after 24 hrs by propidium iodide-staining based FACS analysis (reference value: 2 %); format: functional
How it was run: (§4)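 PC-3 cells exposed 24 h at indicated concentrations, pelleted, fixed overnight in ice-cold 70% ethanol at 4 °C, RNase 0.2 mg/mL at 37 °C 1 h, propidium iodide 10 µg/mL 30 min in dark; 10,000 events acquired (FL2-A vs FL2-W); DNA histograms modelled for apoptotic (sub-G1), G1, S and G2-M fractions.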

PC-3 [22] = assay: Induction of cell cycle arrest in human PC3 cells assessed as apoptotic cells at 10 uM after 24 hrs by propidium iodide-staining based FACS analysis (reference value: 2 %); format: functional; how it was run: as §4
[23] = Downregulation of PI3Kgamma expression in human PC3 cells at 30 uM by Western blot analysis; format: functional, cell-based; settings: PC-3; how it was run: as §3
PC-3 [24] = assay: Induction of apoptosis in human PC3 cells assessed as loss of mitochondrial membrane potential at 30 uM after 24 hrs by rhodamine-123-staining based FACS analysis (reference value: 5 % ); format: functional; how it was run: as §1
PC-3 [25] = assay: Induction of cell cycle arrest in human PC3 cells assessed as apoptotic cells at 20 uM after 24 hrs by propidium iodide-staining based FACS analysis (reference value: 2 %); format: functional; how it was run: as §4
Mus musculus [26] = assay: Toxicity in Swiss mouse implanted with Swiss mouse EAC cells assessed as mortality at 70 mg/kg, ip administered for 1 to 9 days measured on day 12; format: organism-based, Ehrlich; settings: in vivo
How it was run: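 1×10^7 EAC cells injected intraperitoneally into Swiss mice on day 0. Mice randomized next day: treated groups n=7, saline control n=10 (0.2 ml i.p.). Dosing i.p. days 1–9. Sacrifice on day 12; ascitic fluid collected from the peritoneal cavity. % tumor growth inhibition from total tumor cell count versus control. Body weight and mortality tracked.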

N#CCc1ccc(Nc2ncnc3ccc(-c4ccc5[nH]ccc5c4)cc23)cc1
Activity (MCF7 [1]): 20%
Activity (MCF7 [2]): 7%
Activity (MCF7 [3]): 59%
Activity (Mus musculus [4]): 23.8 g
Activity (Mus musculus [5]): Non-Toxic
Activity (MCF7 [6]): 7%
inhibition [7]: 80%
Activity (Mus musculus [8]): 19.85 g
Activity (Mus musculus [9]): 20.14 g
Activity [10]: 30%
Activity (MCF7 [11]): 42%
Activity (MCF7 [12]): 12%

N#CCc1ccc(Nc2ncnc3ccc(-c4cncc5ccccc45)cc23)cc1
Activity (PC-3 [13]): 14%
Activity (PC-3 [14]): 56%
inhibition [15]: 50%
Activity (PC-3 [16]): 3%
Activity (Mus musculus [17]): 24.33 g
Activity (Mus musculus [18]): 23.71 g
Activity [19]: 32%
Activity (PC-3 [20]): 8%
Activity (PC-3 [21]): 25%
Activity (PC-3 [22]): 4%
Activity [23]: 20%
Activity (PC-3 [24]): 18%
Activity (PC-3 [25]): 10%
Activity (Mus musculus [26]): Non-Toxic
